The record followed here is ChEMBL document CHEMBL5352427, “Isoquinolone derivatives as lysophosphatidic acid receptor 5 (LPA5) antagonists: Investigation of structure-activity relationships, ADME properties and analgesic effects” (Eur J Med Chem, 2022).

Common to all, as to assay type: functional, cell-based
Test [1] has as its target T1, Lysophosphatidic acid receptor 5 (Homo sapiens, UniProt Q9H1C0). As to the kind of experiment: Agonist activity at human LPA5 receptor expressed in RH7777 cells assessed as calcium mobilization incubated for 15 mins by FLIPR method. The essentials:
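RH7777 cells stably expressing hLPA5, plated 20,000/well in 0.2% FBS medium 18–20 h, loaded 45 min at 37 °C with Calcium 5 dye in HBSS/20 mM HEPES/2.5 mM probenecid pH 7.4. […] Duplicates.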
(In general: Calcium assays in cells follow changes in intracellular calcium, usually with a dye or a luminescent sensor.)

The target of test [2] is T1, Lysophosphatidic acid receptor 5. As to the kind of experiment: Antagonist activity at human LPA5 receptor expressed in RH7777 cells assessed as inhibition of EC80 concentration of hexadecyl LPA-induced calcium mobilization incubated for 15 mins by FLIPR method.
Test [3] shares this target. In words: Antagonist activity at human LPA5 receptor expressed in RH7777 cells assessed as inhibition of EC80 concentration of hexadecyl LPA-induced calcium mobilization incubated for 15 mins by FLIPR method relative to hexadecyl LPA.

SMILES strings stand for the structures. pIC50: −log10 of the molar value. Calls of active or inactive are those of the source. The rule behind the calls is not given here.

T1 sequence (Q9H1C0 whole entry): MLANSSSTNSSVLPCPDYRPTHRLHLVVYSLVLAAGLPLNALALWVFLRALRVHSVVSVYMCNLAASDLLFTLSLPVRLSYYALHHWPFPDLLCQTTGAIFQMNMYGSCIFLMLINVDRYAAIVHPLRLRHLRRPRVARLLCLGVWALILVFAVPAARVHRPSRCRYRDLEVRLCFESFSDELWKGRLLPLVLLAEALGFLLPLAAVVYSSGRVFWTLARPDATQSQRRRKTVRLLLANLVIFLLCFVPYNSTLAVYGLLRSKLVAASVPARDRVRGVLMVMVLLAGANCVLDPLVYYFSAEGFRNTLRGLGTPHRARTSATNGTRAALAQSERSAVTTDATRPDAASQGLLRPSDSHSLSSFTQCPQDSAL

Consider `COc1cc2c(=O)n(-c3cccc(N(C)C)c3)cc(C(=O)N3CCC(F)CC3)c2cc1OCc1ccccn1`, for which, in test [1], the result was inactive. Further, the pIC50 – broadly, the negative decadic logarithm of the IC50, by convention in mol/L – in test [2] is below 5.00.
For the molecule `COc1cc2c(C(=O)N3CCC(c4ccc(F)cc4F)CC3)cn(-c3cccc(N(C)C)c3)c(=O)c2cc1OC`, the result in test [1] was inactive. The negative logarithm of the IC50 (pIC50) in test [2] is below 5.00.
For `COc1cc2c(C(=O)N3CCCC(C)C3)cn(-c3cccc(N(C)C)c3)c(=O)c2cc1OC` (racemic), in test [1], the outcome was inactive. For the same molecule, in test [3] (filed as antagonist), the inhibition (as a rule, the drop in the measured response relative to a control, in per cent) amounted to 104%. Moreover, the pIC50 in test [2] was 6.59.
In the case of `CCNC(=O)c1cn(-c2cccc(N(C)C)c2)c(=O)c2cc(OC)c(OC)cc12`, the outcome in test [1] was inactive. Moreover, the negative-log IC50 (pIC50) in test [2] is below 5.00.
For the molecule `COc1cc2c(C(=O)N3CCC(C(F)(F)F)CC3)cn(-c3cccc(N(C)C)c3)c(=O)c2cc1OC`, the outcome in test [1] was inactive. Moreover, the inhibition in test [3] (filed as antagonist) is 87%. The pIC50 in test [2] is 5.81.
With `COc1cc2c(C(=O)N3CCCCC3)cn(-c3ccc4cccc(C)c4c3)c(=O)c2cc1OC`, the outcome in test [1] was inactive. Also, the inhibition in test [3] (filed as antagonist) turned out to be 108%. For the same molecule, in test [2], the pIC50 is 6.68.
Regarding `COc1ccc2c(=O)n(-c3cccc(N(C)C)c3)cc(C(=O)N3CCC(F)CC3)c2c1`, the result in test [1] was inactive. Also, the pIC50 in test [2] is below 5.00.
In the case of `COc1cc2c(=O)n(-c3cccc(N(C)C)c3)cc(C(=O)N3CCC(F)CC3)c2cc1OC(C)C`, the outcome in test [1] was inactive. For the same molecule, the inhibition in test [3] (filed as antagonist) came out at 96%. For the same molecule, in test [2], the pIC50 was 6.43.
On to `COc1cc2c(C(=O)NC3CCCC3)cn(-c3cccc(N(C)C)c3)c(=O)c2cc1OC`, for which, in test [1], the outcome was inactive. For the same molecule, the pIC50 in test [2] is below 5.00.
On to `COc1cc2c(=O)n(-c3cccc(N(C)C)c3)cc(C(=O)N3CCC(F)CC3)c2cc1OCC(F)(F)F`, for which the outcome in test [1] was inactive. In test [3] (filed as antagonist), the inhibition is 74%. The pIC50 in test [2] is 5.60.
As for `COc1cc2c(C(=O)N3CCCCC3)cn(-c3ccc4scc(C)c4c3)c(=O)c2cc1OC`, the result in test [1] was inactive. For the same molecule, the inhibition in test [3] (filed as antagonist) was determined as 105%. Besides, the negative-log IC50 (pIC50) in test [2] was 7.49.
For the molecule `COc1cc2c(C(=O)N(C)Cc3ccncc3)cn(-c3cccc(N(C)C)c3)c(=O)c2cc1OC`, the result in test [1] was inactive. The pIC50 in test [2] is below 5.00.
As to `COc1cc2c(C(=O)N3CCCCC3)cn(-c3cccc(C(N)=O)c3)c(=O)c2cc1OC`, the outcome in test [1] was inactive. For the same molecule, in test [2], the pIC50 is below 5.00.
Consider `COc1cc2c(C(=O)N3CCC(C)(C)CC3)cn(-c3cccc(N(C)C)c3)c(=O)c2cc1OC`, for which the result in test [1] was inactive. The inhibition in test [3] (filed as antagonist) worked out at 90%. Also, the pIC50 in test [2] is 5.96.
Turning to `COc1cc2c(C(=O)N3C4CCCC3CC4)cn(-c3cccc(N(C)C)c3)c(=O)c2cc1OC`, the result in test [1] was inactive. Besides, in test [3] (filed as antagonist), the inhibition amounted to 103%. Also, in test [2], the negative-log IC50 (pIC50) is 6.64.
Take `COc1cc2c(C(=O)N3CCCCC3)cn(-c3cccc(C(C)=O)c3)c(=O)c2cc1OC`: the result in test [1] was inactive. Moreover, the inhibition in test [3] (filed as antagonist) was 74%. Also, the pIC50 in test [2] was 5.75.
For the molecule `COc1cc2c(C(=O)N3CCCCC3C)cn(-c3cccc(N(C)C)c3)c(=O)c2cc1OC` (racemic), the outcome in test [1] was inactive. The inhibition in test [3] (filed as antagonist) turned out to be 98%. In addition, the pIC50 in test [2] was 6.00.
`COc1cc2c(C(=O)N3CCC(F)CC3)cn(-c3ccc4occc4c3)c(=O)c2cc1OC`: in test [1], the outcome was inactive. Further, the inhibition in test [3] (filed as antagonist) came to 88%. Moreover, in test [2], the pIC50 was 5.83.
For `COc1cc2c(C(=O)N3CCC(OC)CC3)cn(-c3cccc(N(C)C)c3)c(=O)c2cc1OC`, the result in test [1] was inactive. Besides, the inhibition in test [3] (filed as antagonist) stood at 89%. In test [2], the pIC50 is 6.19.
With `COc1cc2c(C(=O)N3CCCCC3)cn(-c3ccncc3)c(=O)c2cc1OC`, in test [1], the outcome was inactive. The pIC50 in test [2] is below 5.00.
The corresponding values for `COc1cc2c(C(=O)N3CCCCC3)cn(-c3cccc(C(=O)N(C)C)c3)c(=O)c2cc1OC` are “inactive” and below 5.00.
With `COc1cc2c(C(=O)Nc3ccccc3)cn(-c3cccc(N(C)C)c3)c(=O)c2cc1OC`, in test [1], the outcome was inactive. The pIC50 in test [2] was below 5.00.
Consider `COc1cc2c(C(=O)N3CCCCC3)cn(-c3cccc(C(C)C)c3)c(=O)c2cc1OC`, for which the outcome in test [1] was inactive. For the same molecule, the inhibition in test [3] (filed as antagonist) amounted to 105%. The pIC50 in test [2] is 7.20.
As for `COc1cc2c(=O)n(-c3cccc(N(C)C)c3)cc(C(=O)N3CCC(F)CC3)c2cc1O`, in test [1], the outcome was inactive. Moreover, in test [3] (filed as antagonist), the inhibition was determined as 93%. For the same molecule, in test [2], the pIC50 was 5.86.
As for `CC#CC1CCN(C(=O)c2cn(-c3cccc(N(C)C)c3)c(=O)c3cc(OC)c(OC)cc23)CC1`, the result in test [1] was inactive. The inhibition in test [3] (filed as antagonist) turned out to be 91%. Besides, the pIC50 in test [2] is 7.04.
For `COc1cc2c(C(=O)N3CCCCC3)cn(-c3cccc(OC(C)C)c3)c(=O)c2cc1OC`, the result in test [1] was inactive. Moreover, the inhibition in test [3] (filed as antagonist) was determined as 100%. In addition, the pIC50 in test [2] was 6.20.
For `COc1cc2c(C(=O)N3CCCCC3)cn(-c3ccc4occc4c3)c(=O)c2cc1OC`, the outcome in test [1] was inactive. For the same molecule, the inhibition in test [3] (filed as antagonist) worked out at 93%. Also, in test [2], the pIC50 was 5.96.
Regarding `COc1cc2c(C(=O)N3CCC(C(N)=O)CC3)cn(-c3cccc(N(C)C)c3)c(=O)c2cc1OC`, the outcome in test [1] was inactive. In test [2], the pIC50 is below 5.00.
`COc1cc2c(=O)n(-c3cccc(N(C)C)c3)cc(C(=O)N3CCC(F)CC3)c2cc1OC1CCCCC1`: the outcome in test [1] was inactive. Also, the inhibition in test [3] (filed as antagonist) turned out to be 96%. Further, the negative logarithm of the IC50 (pIC50) in test [2] is 6.29.
With `CCCCCOc1cc2c(C(=O)N3CCC(F)CC3)cn(-c3cccc(N(C)C)c3)c(=O)c2cc1OC`, the result in test [1] was inactive. The inhibition in test [3] (filed as antagonist) stood at 111%. In test [2], the pIC50 was 6.64.
`CCCCCNC(=O)c1cn(-c2cccc(N(C)C)c2)c(=O)c2cc(OC)c(OC)cc12`: the result in test [1] was inactive. For the same molecule, the pIC50 in test [2] was below 5.00.
Consider `COc1cc2c(C(=O)N3CCCCC3)cn(-c3ccccn3)c(=O)c2cc1OC`, for which the result in test [1] was inactive. Further, the pIC50 in test [2] is below 5.00.
For `COc1cc2c(C(=O)C3CCCCC3)cn(-c3cccc(N(C)C)c3)c(=O)c2cc1OC`, the outcome in test [1] was inactive. The pIC50 in test [2] is below 5.00.
On to `COc1cc2c(C(=O)N3CCC(C)CC3)cn(-c3cccc(N(C)C)c3)c(=O)c2cc1OC`, for which the outcome in test [1] was inactive. Further, the inhibition in test [3] (filed as antagonist) is 105%. For the same molecule, the pIC50 in test [2] was 6.80.
The corresponding values for `COc1cc2c(=O)n(-c3cccc(N(C)C)c3)cc(C(=O)N3CCC(F)CC3)c2cc1OC1CCCC1` are “inactive”, 103% and 6.05.
Regarding `COc1cc2c(=O)n(-c3cccc(N(C)C)c3)cc(C(=O)N3CCC(F)CC3)c2cc1OCc1cccc2ccccc12`, the result in test [1] was inactive. In test [2], the pIC50 is below 5.00.
As to `COc1cc2c(C(=O)N(C)OC)cn(-c3cccc(N(C)C)c3)c(=O)c2cc1OC`, the outcome in test [1] was inactive. For the same molecule, the inhibition in test [3] stood at 33%. In addition, in test [2], the pIC50 is 6.49.
For the molecule `CCCOc1cc2c(C(=O)N3CCC(F)CC3)cn(-c3cccc(N(C)C)c3)c(=O)c2cc1OC`, in test [1], the outcome was inactive. Moreover, in test [3] (filed as antagonist), the inhibition is 109%. The pIC50 in test [2] is 6.32.
For `COc1cc2c(C(=O)N3CCCC3)cn(-c3cccc(N(C)C)c3)c(=O)c2cc1OC`, the outcome in test [1] was inactive. The pIC50 in test [2] was below 5.00.
On to `COc1cc2c(C(=O)N3CCCc4ccccc43)cn(-c3cccc(N(C)C)c3)c(=O)c2cc1OC`, for which the outcome in test [1] was inactive. Further, the inhibition in test [3] (filed as antagonist) turned out to be 86%. The pIC50 in test [2] is 5.36.
Consider `CN(C)c1cccc(-n2cc(C(=O)N3CCC(F)CC3)c3ccccc3c2=O)c1`, for which the outcome in test [1] was inactive. Also, the pIC50 in test [2] is below 5.00.
For the molecule `COc1cc2c(C(=O)N3C4CCC3CC4)cn(-c3cccc(N(C)C)c3)c(=O)c2cc1OC`, in test [1], the result was inactive. Also, in test [2], the pIC50 was below 5.00.
`COc1cc2c(C(=O)N3CCOCC3)cn(-c3cccc(N(C)C)c3)c(=O)c2cc1OC`: the outcome in test [1] was inactive. Also, the inhibition in test [3] (filed as antagonist) was 71%. Further, the pIC50 in test [2] was 5.66.
For the molecule `COc1ccc2c(C(=O)N3CCC(F)CC3)cn(-c3cccc(N(C)C)c3)c(=O)c2c1`, in test [1], the result was inactive. The inhibition in test [3] (filed as antagonist) was 96%. In addition, in test [2], the pIC50 was 5.97.
With `COc1cc2c(C(=O)NCc3ccccc3)cn(-c3cccc(N(C)C)c3)c(=O)c2cc1OC`, the result in test [1] was inactive. Further, the negative-log IC50 (pIC50) in test [2] is below 5.00.
On to `COc1cc2c(C(=O)N3CCCCC3)cn(-c3ccc4sccc4c3)c(=O)c2cc1OC`, for which, in test [1], the result was inactive. In addition, the inhibition in test [3] (filed as antagonist) turned out to be 101%. In test [2], the pIC50 is 6.19.
In the case of `COc1cc2c(C(=O)N3CCC3)cn(-c3cccc(N(C)C)c3)c(=O)c2cc1OC`, the result in test [1] was inactive. The pIC50 in test [2] is below 5.00.
As to `COc1cc2c(C(=O)N3CCCCC3)cn(-c3cccc(C(C)(C)C)c3)c(=O)c2cc1OC`, the outcome in test [1] was inactive. In addition, the inhibition in test [3] (filed as antagonist) was 107%. Further, in test [2], the pIC50 was 6.76.
As to `COc1cc2c(C(=O)N3CCCCC3)cn(-c3cccnc3)c(=O)c2cc1OC`, the result in test [1] was inactive. In addition, the pIC50 in test [2] was below 5.00.
Taken in the same sequence, the figures for `COc1cc2c(C(=O)N(C)C)cn(-c3cccc(N(C)C)c3)c(=O)c2cc1OC` were “inactive” and below 5.00.
